# Source: ChEMBL document CHEMBL2062435, “Synthesis and in vitro antibacterial activity of gemifloxacin derivatives containing a substituted benzyloxime moiety” (2012)
# Experiments:
# Type in all cases: functional
# Staphylococcus aureus [1] = experiment: Antimicrobial activity against Staphylococcus aureus ATCC […] after 18-24 hrs by two-fold serial dilution method
# Outline: (§1)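 Agar-medium twofold serial dilution against Gram-positive and Gram-negative strains; MIC taken as the lowest compound concentration giving complete inhibition of bacterial growth after incubation at 35 °C for 18-24 h.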
# Staphylococcus aureus [2] = experiment: Antimicrobial activity against extended spectrum beta-lactamases-producing methicillin-resistant Staphylococcus aureus 10-15 after 18-24 hrs by two-fold serial dilution method
# Outline: (§2)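 Agar twofold serial dilution MIC against clinical isolates. MIC was taken as the lowest concentration giving complete inhibition of bacterial growth after incubation at 35 °C for 18-24 h.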
# Staphylococcus aureus [3] = experiment: Antimicrobial activity against extended spectrum beta-lactamases-producing methicillin-sensitive Staphylococcus aureus 10-13 after 18-24 hrs by two-fold serial dilution method; outline: as §1
# Staphylococcus aureus [4] = experiment: Antimicrobial activity against extended spectrum beta-lactamases-producing methicillin-sensitive Staphylococcus aureus 10-14 after 18-24 hrs by two-fold serial dilution method; outline: as §1
# [5] = system: Staphylococcus epidermidis; experiment: Antimicrobial activity against extended spectrum beta-lactamases-producing methicillin-resistant Staphylococcus epidermidis 10-10 after 18-24 hrs by two-fold serial dilution method; outline: as §2
# [6] = system: Staphylococcus epidermidis; experiment: Antimicrobial activity against extended spectrum beta-lactamases-producing methicillin-resistant Staphylococcus epidermidis 10-13 after 18-24 hrs by two-fold serial dilution method; outline: as §2
# [7] = system: Staphylococcus epidermidis; experiment: Antimicrobial activity against extended spectrum beta-lactamases-producing methicillin-sensitive Staphylococcus epidermidis 10-13 after 18-24 hrs by two-fold serial dilution method; outline: as §1
# [8] = system: Staphylococcus epidermidis; experiment: Antimicrobial activity against extended spectrum beta-lactamases-producing methicillin-sensitive Staphylococcus epidermidis 10-15 after 18-24 hrs by two-fold serial dilution method; outline: as §1
# Enterococcus faecalis [9] = experiment: Antimicrobial activity against Enterococcus faecalis 10-5 after 18-24 hrs by two-fold serial dilution method; outline: as §1
# Enterococcus faecalis [10] = experiment: Antimicrobial activity against Enterococcus faecalis 10-6 after 18-24 hrs by two-fold serial dilution method; outline: as §1
# Enterococcus faecalis [11] = experiment: Antimicrobial activity against Enterococcus faecalis 10-7 after 18-24 hrs by two-fold serial dilution method; outline: as §1
# Enterococcus faecium [12] = experiment: Antimicrobial activity against Enterococcus faecium 10-9 after 18-24 hrs by two-fold serial dilution method; outline: as §1
# Escherichia coli [13] = experiment: Antimicrobial activity against Escherichia coli 10-1 after 18-24 hrs by two-fold serial dilution method; outline: as §1
# Escherichia coli [14] = experiment: Antimicrobial activity against extended spectrum beta-lactamases-producing Escherichia coli 10-2 after 18-24 hrs by two-fold serial dilution method; outline: as §1
# Escherichia coli [15] = experiment: Antimicrobial activity against extended spectrum beta-lactamases-producing Escherichia coli 10-3 after 18-24 hrs by two-fold serial dilution method; outline: as §1
# Escherichia coli [16] = experiment: Antimicrobial activity against extended spectrum beta-lactamases-producing Escherichia coli 10-4 after 18-24 hrs by two-fold serial dilution method; outline: as §1
# Klebsiella pneumoniae [17] = experiment: Antimicrobial activity against extended spectrum beta-lactamases-producing Klebsiella pneumoniae 10-1 after 18-24 hrs by two-fold serial dilution method; outline: as §1
# Klebsiella pneumoniae [18] = experiment: Antimicrobial activity against extended spectrum beta-lactamases-producing Klebsiella pneumoniae 10-2 after 18-24 hrs by two-fold serial dilution method; outline: as §1
# Klebsiella pneumoniae [19] = experiment: Antimicrobial activity against Klebsiella pneumoniae 10-3 after 18-24 hrs by two-fold serial dilution method; outline: as §1
# Klebsiella pneumoniae [20] = experiment: Antimicrobial activity against extended spectrum beta-lactamases-producing Klebsiella pneumoniae 10-3 after 18-24 hrs by two-fold serial dilution method; outline: as §1
# Klebsiella pneumoniae [21] = experiment: Antimicrobial activity against Klebsiella pneumoniae 10-4 after 18-24 hrs by two-fold serial dilution method; outline: as §1
# Pseudomonas aeruginosa [22] = experiment: Antimicrobial activity against Pseudomonas aeruginosa 10-12 after 18-24 hrs by two-fold serial dilution method; outline: as §1
# Pseudomonas aeruginosa [23] = experiment: Antimicrobial activity against extended spectrum beta-lactamases-producing Pseudomonas aeruginosa 10-9 after 18-24 hrs by two-fold serial dilution method; outline: as §1
# Pseudomonas aeruginosa [24] = experiment: Antimicrobial activity against extended spectrum beta-lactamases-producing Pseudomonas aeruginosa 10-15 after 18-24 hrs by two-fold serial dilution method; outline: as §1
# Pseudomonas aeruginosa [25] = experiment: Antimicrobial activity against extended spectrum beta-lactamases-producing Pseudomonas aeruginosa 10-20 after 18-24 hrs by two-fold serial dilution method; outline: as §1
# Staphylococcus aureus [26] = experiment: Antimicrobial activity against methicillin-resistant Staphylococcus aureus clinical isolate after 18-24 hrs by two-fold serial dilution method; outline: as §2
# Staphylococcus aureus [27] = experiment: Ratio of levofloxacin MIC to compound MIC for Staphylococcus aureus ATCC […] after 18-24 hrs by two-fold serial dilution method
# [28] = system: Staphylococcus epidermidis; experiment: Ratio of levofloxacin MIC to compound MIC for extended spectrum beta-lactamases-producing methicillin-sensitive Staphylococcus epidermidis 10-11 after 18-24 hrs by two-fold serial dilution method
# Outline: (§3)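 MICs were determined by the standard twofold serial dilution method on agar media against the test strains, with levofloxacin run as a reference. MIC is the lowest concentration giving complete inhibition of bacterial growth after 18–24 h incubation at 35 °C. The ratio is levofloxacin MIC divided by test-compound MIC.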
# [29] = system: Staphylococcus epidermidis; experiment: Ratio of levofloxacin MIC to compound MIC for extended spectrum beta-lactamases-producing methicillin-sensitive Staphylococcus epidermidis 10-13 after 18-24 hrs by two-fold serial dilution method; outline: as §3
# Enterococcus faecalis [30] = experiment: Ratio of levofloxacin MIC to compound MIC for Enterococcus faecalis 10-5 after 18-24 hrs by two-fold serial dilution method
# Enterococcus faecalis [31] = experiment: Ratio of levofloxacin MIC to compound MIC for Enterococcus faecalis 10-6 after 18-24 hrs by two-fold serial dilution method
# Enterococcus faecium [32] = experiment: Ratio of levofloxacin MIC to compound MIC for Enterococcus faecium 10-5 after 18-24 hrs by two-fold serial dilution method
# Enterococcus faecium [33] = experiment: Ratio of levofloxacin MIC to compound MIC for Enterococcus faecium 10-9 after 18-24 hrs by two-fold serial dilution method
# Streptococcus pneumoniae [34] = experiment: Ratio of levofloxacin MIC to compound MIC for extended spectrum beta-lactamases-producing Streptococcus pneumoniae 10-1 after 18-24 hrs by two-fold serial dilution method
# Staphylococcus aureus [35] = experiment: Ratio of gemifloxacin MIC to compound MIC for extended spectrum beta-lactamases-producing methicillin-sensitive Staphylococcus aureus 10-13 after 18-24 hrs by two-fold serial dilution method
# [36] = system: Staphylococcus epidermidis; experiment: Ratio of gemifloxacin MIC to compound MIC for extended spectrum beta-lactamases-producing methicillin-sensitive Staphylococcus epidermidis 10-11 after 18-24 hrs by two-fold serial dilution method
# Enterococcus faecalis [37] = experiment: Ratio of gemifloxacin MIC to compound MIC for Enterococcus faecalis 10-5 after 18-24 hrs by two-fold serial dilution method
# Enterococcus faecalis [38] = experiment: Ratio of gemifloxacin MIC to compound MIC for Enterococcus faecalis 10-6 after 18-24 hrs by two-fold serial dilution method
# Enterococcus faecalis [39] = experiment: Ratio of gemifloxacin MIC to compound MIC for Enterococcus faecalis 10-7 after 18-24 hrs by two-fold serial dilution method
# Enterococcus faecium [40] = experiment: Ratio of gemifloxacin MIC to compound MIC for Enterococcus faecium 10-9 after 18-24 hrs by two-fold serial dilution method
# Streptococcus pneumoniae [41] = experiment: Ratio of gemifloxacin MIC to compound MIC for extended spectrum beta-lactamases-producing Streptococcus pneumoniae 10-1 after 18-24 hrs by two-fold serial dilution method
# Streptococcus pneumoniae [42] = experiment: Ratio of gemifloxacin MIC to compound MIC for extended spectrum beta-lactamases-producing Streptococcus pneumoniae 10-4 after 18-24 hrs by two-fold serial dilution method
compound,measurement,setting,value
COc1ccc(OC)c(CO/N=C2\CN(c3nc4c(cc3F)c(=O)c(C(=O)O)cn4C3CC3)CC2CN)c1.CS(=O)(=O)O (racemic),MIC,Staphylococcus aureus [1],< 8 ng/mL
same,MIC,Staphylococcus aureus [2],0.125 µg/mL
same,MIC,Staphylococcus aureus [3],0.03 µg/mL
same,MIC,Staphylococcus aureus [4],0.03 µg/mL
same,MIC,[5],0.25 µg/mL
same,MIC,[6],0.25 µg/mL
same,MIC,[7],0.03 µg/mL
same,MIC,[8],4 µg/mL
same,MIC,Enterococcus faecalis [9],0.25 µg/mL
same,MIC,Enterococcus faecalis [10],4 µg/mL
same,MIC,Enterococcus faecalis [11],0.25 µg/mL
same,MIC,Enterococcus faecium [12],4 µg/mL
same,MIC,Escherichia coli [13],> 128 µg/mL
same,MIC,Escherichia coli [14],> 128 µg/mL
same,MIC,Escherichia coli [15],> 128 µg/mL
same,MIC,Escherichia coli [16],> 128 µg/mL
same,MIC,Klebsiella pneumoniae [17],> 128 µg/mL
same,MIC,Klebsiella pneumoniae [18],> 128 µg/mL
same,MIC,Klebsiella pneumoniae [19],> 128 µg/mL
same,MIC,Klebsiella pneumoniae [20],> 128 µg/mL
same,MIC,Klebsiella pneumoniae [21],> 128 µg/mL
same,MIC,Pseudomonas aeruginosa [22],> 128 µg/mL
same,MIC,Pseudomonas aeruginosa [23],> 128 µg/mL
same,MIC,Pseudomonas aeruginosa [24],> 128 µg/mL
same,MIC,Pseudomonas aeruginosa [25],> 128 µg/mL
same,MIC50,Staphylococcus aureus [26],0.5 µg/mL
same,MIC90,Staphylococcus aureus [26],1 µg/mL
same,Ratio,Staphylococcus aureus [27],8
same,Ratio,[28],8
same,Ratio,[29],8
same,Ratio,Enterococcus faecalis [30],8
same,Ratio,Enterococcus faecalis [31],8
same,Ratio,Enterococcus faecium [32],8
same,Ratio,Enterococcus faecium [33],8
same,Ratio,Streptococcus pneumoniae [34],8
same,Ratio,Staphylococcus aureus [35],2
same,Ratio,[36],2
same,Ratio,Enterococcus faecalis [37],2
same,Ratio,Enterococcus faecalis [38],2
same,Ratio,Enterococcus faecalis [39],2
same,Ratio,Enterococcus faecium [40],2
same,Ratio,Streptococcus pneumoniae [41],2
same,Ratio,Streptococcus pneumoniae [42],2
